# Source: ChEMBL document CHEMBL4376880, “Developing Inhibitors of the p47phox-p22phox Protein-Protein Interaction by Fragment-Based Drug Discovery” (J Med Chem, 2020)
# Calls of active or inactive are those of the source. The rule behind the calls is not given here.
# How the values were obtained:
# [1] = target: T1, Neutrophil cytosol factor 1 (Homo sapiens, UniProt P14598); assay: Covalent inhibition of recombinant human His-tagged p47phox SH3A-B domain (151 to 285 residues) expressed in Escherichia coli BL21 (DE3) cells interaction with Cy5-p22phox149-162 incubated for 10 mins by fluorescence polarization competition assay
# T1 sequence (P14598 whole entry, the tested form may be a part): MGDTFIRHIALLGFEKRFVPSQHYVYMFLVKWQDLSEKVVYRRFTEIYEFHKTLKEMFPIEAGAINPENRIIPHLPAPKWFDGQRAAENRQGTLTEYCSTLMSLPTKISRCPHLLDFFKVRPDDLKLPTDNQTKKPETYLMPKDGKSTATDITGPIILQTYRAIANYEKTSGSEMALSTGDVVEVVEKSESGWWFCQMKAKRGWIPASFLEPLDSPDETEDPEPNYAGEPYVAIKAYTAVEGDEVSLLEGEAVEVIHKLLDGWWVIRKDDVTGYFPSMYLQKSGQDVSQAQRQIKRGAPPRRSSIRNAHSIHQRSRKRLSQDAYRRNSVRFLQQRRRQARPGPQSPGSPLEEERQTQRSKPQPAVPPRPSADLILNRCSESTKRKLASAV
# [2] = target: T1, Neutrophil cytosol factor 1; assay: Binding affinity to immobilized recombinant human His-tagged p47phox SH3A-B domain (151 to 285 residues) expressed in Escherichia coli BL21 (DE3) cells assessed as dissociation constant by SPR assay
# [3] = target: T1, Neutrophil cytosol factor 1; assay: Binding affinity to immobilized recombinant human His-tagged p47phox SH3A-B domain (151 to 285 residues) expressed in Escherichia coli BL21 (DE3) cells at 12.5 uM in presence of TCEP by SPR assay
# Summary of the method: (§1)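 p47phox SH3A-B (residues 151-285) immobilized at 4684 RU by His capture then amine coupling; compound injected at 12.5 μM in HBS pH 7.4 (10 mM Hepes, 150 mM NaCl, 0.005% Tween) at 25 °C. Sensorgrams were blank- and reference-subtracted with DMSO calibration. Complex then exposed to 2 mM TCEP.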
# [4] = target: T1, Neutrophil cytosol factor 1; assay: Binding affinity to recombinant human His-tagged p47phox SH3A-B domain (151 to 285 residues) expressed in Escherichia coli BL21 (DE3) cells assessed as protein aggregation by SAXS study analysis; settings: TDE = time-dependent effect
# Summary of the method: (§2)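 His-tag removed by HRV-3C protease. Protein (2-5.6 mg/mL, 130-370 μM final) was buffer-exchanged into 10 mM Hepes, 150 mM NaCl, 4% DMSO, pH 7.4, with 100 or 200 μM compound. Samples were held at 6 °C and measured at room temperature, λ 1.34 Å, q 0.01-0.5 Å−1. Fifteen to twenty 60 s frames were radially averaged, and buffer scattering was subtracted.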
# [5] = target: T1, Neutrophil cytosol factor 1; assay: Non-reversible binding affinity to immobilized recombinant human His-tagged p47phox SH3A-B domain (151 to 285 residues) expressed in Escherichia coli BL21 (DE3) cells assessed as slow dissociation rate at 12.5 uM by SPR assay; summary of the method: as §1
# [6] = target: T1, Neutrophil cytosol factor 1; assay: Binding affinity to recombinant human His-tagged 15N-labeled p47phox SH3A-B domain (151 to 285 residues) expressed in Escherichia coli BL21 (DE3) cells assessed as compound interaction with protein at Cys196 in SH3A domain by NMR spectroscopy
# [7] = target: T1, Neutrophil cytosol factor 1; assay: Covalent inhibition of recombinant human His-tagged p47phox SH3A-B domain (151 to 285 residues) expressed in Escherichia coli BL21 (DE3) cells interaction with Cy5-p22phox149-162 incubated for 2 hrs by fluorescence polarization competition assay
# Summary of the method: (§3)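 Heterologous competition FP. The compound was titrated as a 12-point two-fold series in duplicate against 1.25 μM p47phox SH3A-B and 5 nM Cy5-p22phox149-162. Buffer was HBS (50 mM Hepes, 150 mM NaCl, 0.005% Tween 20, pH 7.4), with or without TCEP. Incubation was 10 min or 2 h at room temperature before the FP read.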
# [8] = target: T1, Neutrophil cytosol factor 1; assay: Binding affinity to recombinant human His-tagged p47phox SH3A-B domain (151 to 285 residues) expressed in Escherichia coli BL21 (DE3) cells assessed as protein aggregation by measuring increase in concentration-normalized scattering intensity by SAXS study analysis; summary of the method: as §2
# [9] = target: T1, Neutrophil cytosol factor 1; assay: Ratio of Ki for recombinant human His-tagged p47phox SH3A-B domain (151 to 285 residues) expressed in Escherichia coli BL21 (DE3) cells in presence of TCEP to Ki for recombinant human His-tagged p47phox SH3A-B domain (151 to 285 residues) expressed in Escherichia coli BL21 (DE3) cells by fluorescence polarization competition assay; summary of the method: as §3
# [10] = target: T1, Neutrophil cytosol factor 1; assay: Binding affinity to recombinant human His-tagged p47phox SH3A-B domain (151 to 285 residues) expressed in Escherichia coli BL21 (DE3) cells assessed as protein aggregation by measuring increase in maximum dimensions of the particles by SAXS study analysis; summary of the method: as §2
# [11] = target: T1, Neutrophil cytosol factor 1; assay: Binding affinity to recombinant human His-tagged p47phox SH3A-B domain (151 to 285 residues) expressed in Escherichia coli BL21 (DE3) cells assessed as increase in protein molecular weight at 200 uM by ESI/LC-MS analysis
# [12] = target: T1, Neutrophil cytosol factor 1; assay: Binding affinity to recombinant human His-tagged p47phox SH3A-B domain (151 to 285 residues) expressed in Escherichia coli BL21 (DE3) cells assessed as protein aggregation by measuring increase in SAXS-derived radius of gyration by SAXS study analysis; summary of the method: as §2
# [13] = target: T1, Neutrophil cytosol factor 1; assay: Covalent inhibition of recombinant human His-tagged p47phox SH3A-B domain (151 to 285 residues) expressed in Escherichia coli BL21 (DE3) cells interaction with Cy5-p22phox149-162 incubated for 10 mins in presence of TCEP by fluorescence polarization competition assay; summary of the method: as §3
Compound,Ki ([1]; read-out: Ki) [µM],further results
Cc1cc(N2CCN(C)CC2)c2ccccc2n1,> 2000,
Nc1cnc2ccccc2c1,> 2000,
Cc1cc(N)c2ccccc2n1,1070,Kd [2]: 521 µM
Nc1ccc2ncccc2c1,> 2000,
Nc1cc(Cl)c2ccccc2n1,> 2000,
CN1CCCN(Cc2ccc(CN)cc2)CC1,,Ki [1]: Not Active; Kd [2]: 418 µM
Nc1cc(O)c2ccccc2n1,> 2000,
Nc1cc(OCc2ccc(Cl)cc2)c2ccccc2n1,> 2000,
Oc1ccc2ccccc2n1,> 2000,
Cc1ccc2ccccc2n1 [QUINALDINE],> 2000,
Nc1ccc2cc(OCC3CCCCC3)ccc2n1,> 2000,
Nc1ccccn1 [2-AMINOPYRIDINE],> 2000,
c1ccc2ncccc2c1 [QUINOLINE],> 2000,
Cc1cc(N2CCN(C(=O)OC(C)(C)C)CC2)c2ccccc2n1,> 2000,
c1ccc2nc(N3CCNCC3)ccc2c1 [QUIPAZINE],1410,Kd [2]: 420 µM
Nc1ccc2cccc(O)c2n1,1380,
Nc1ccc2cc(OCc3ccc(Cl)cc3)ccc2n1,> 2000,

Compound,Ki ([1]; read-out: Ki) [µM],further results
c1ccc2c(N3CCNCC3)cccc2c1,1520,Kd [2]: 366 µM
COCCNc1ccc2ccccc2n1,> 2000,
Nc1ncccn1,> 2000,
Nc1ccc2cc(-c3ccc(Cl)cc3)ccc2n1,> 2000,
Nc1cccc2ncccc12,> 2000,
NCc1ccc2ccccc2n1,> 2000,
Nc1ccc2ccccc2c1 [NAPHTHYLAMINE],> 2000,
Nc1ccc2cc(COc3ccc(Cl)cc3)ccc2n1,> 2000,
c1cc(N2CCNCC2)ccn1,302,
Nc1ccc2cc(OCc3ccccc3)ccc2n1,> 2000,
Nc1ccnc2ccccc12 [QUINOLIN-4-AMINE],1520,Kd [2]: 765 µM
Cc1cc(N2CCNCC2)nc2ccccc12,1070,
CC(=O)Nc1ccc2ccccc2n1,> 2000,
Nc1ccc2cc(OCCOCCOCCOCCOc3ccc4nc(N)ccc4c3)ccc2n1,32.7,
Nc1cccc2cccnc12 [8-AMINOQUINOLINE],> 2000,
OCCOCCNc1ccc2ccccc2n1,> 2000,
O=c1c2ccccc2[se]n1-c1ccccc1 [EBSELEN],63,Activity [3]: inactive; Activity [4]: Tde; Activity [5]: Active; Activity [6]: Active; Ki [7]: 12 µM; Activity [8]: Active; Ratio Ki [9]: > 10; Activity [10]: Active; Activity [11]: Active; Activity [12]: Active; Ki [13]: > 300 µM
